Tests used:
Rattus norvegicus [1] = test: Anti-inflammatory activity in rat assessed as inhibition of carrageenan-induced paw edema at 10 mg/kg, po administered 30 mins before carrageenan challenge measured after 5 hrs relative to control; format: functional
How it was run: (§1)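 Male rats were dosed orally with agents suspended in 0.5% Na CMC, 30 min before 0.1 mL of 1% (w/v) carrageenan was injected into the right hind paw. Thickness of both paws was measured 1, 3 and 5 h after injection. Activity was calculated as percent decrease in edema thickness relative to the carrageenan-induced edema. Data given as mean ± SD with non-parametric comparison, P < 0.05.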

Rattus norvegicus [2] = test: Anti-inflammatory activity in rat assessed as inhibition of carrageenan-induced paw edema at 10 mg/kg, po administered 30 mins before carrageenan challenge measured after 3 hrs relative to control; format: functional; how it was run: as §1
Rattus norvegicus [3] = test: Anti-inflammatory activity in rat assessed as inhibition of carrageenan-induced paw edema at 10 mg/kg, po administered 30 mins before carrageenan challenge measured after 1 hr relative to control; format: functional; how it was run: as §1
Rattus norvegicus [4] = test: Analgesic activity in rat assessed as pain threshold time at 10 mg/kg, po measured at 0.5 hr post dose by hot plate method (reference value: 19.1 to 21.2 sec); format: functional
Rattus norvegicus [5] = test: Analgesic activity in rat assessed as pain threshold time at 10 mg/kg, po measured at 1 hr post dose by hot plate method (reference value: 19.1 to 21.2 sec); format: functional
Rattus norvegicus [6] = test: Analgesic activity in rat assessed as pain threshold time at 10 mg/kg, po measured at 1.5 hrs post dose by hot plate method (reference value: 19.1 to 21.2 sec); format: functional
Rattus norvegicus [7] = test: Anti-inflammatory activity in rat assessed as inhibition of carrageenan-induced paw edema at 20 mg/kg, po administered 30 mins before carrageenan challenge measured after 1 hr relative to control; format: functional; how it was run: as §1
Rattus norvegicus [8] = test: Anti-inflammatory activity in rat assessed as inhibition of carrageenan-induced paw edema at 20 mg/kg, po administered 30 mins before carrageenan challenge measured after 3 hrs relative to control; format: functional; how it was run: as §1
Rattus norvegicus [9] = test: Anti-inflammatory activity in rat assessed as inhibition of carrageenan-induced paw edema at 20 mg/kg, po administered 30 mins before carrageenan challenge measured after 5 hrs relative to control; format: functional; how it was run: as §1
Rattus norvegicus [10] = test: Anti-inflammatory activity in rat assessed as inhibition of carrageenan-induced paw edema at 5 mg/kg, po administered 30 mins before carrageenan challenge measured after 1 hr relative to control; format: functional; how it was run: as §1
Rattus norvegicus [11] = test: Anti-inflammatory activity in rat assessed as inhibition of carrageenan-induced paw edema at 5 mg/kg, po administered 30 mins before carrageenan challenge measured after 3 hrs relative to control; format: functional; how it was run: as §1
Rattus norvegicus [12] = test: Anti-inflammatory activity in rat assessed as inhibition of carrageenan-induced paw edema at 5 mg/kg, po administered 30 mins before carrageenan challenge measured after 5 hrs relative to control; format: functional; how it was run: as §1
Rattus norvegicus [13] = test: Anti-inflammatory activity in po dosed rat assessed as inhibition of carrageenan-induced paw edema administered 30 mins before carrageenan challenge measured after 1 to 5 hrs; format: functional, organism-based; how it was run: as §1
[14] = Ulcerogenecity in rat carrageenan-induced inflammation model assessed as stomach mucosal damage by measuring lesions at 5 to 20 mg/kg, po administered 30 mins before carrageenan challenge measured after 1 to 5 hrs by macroscopic analysis; format: ADME, organism-based; conditions: in vivo
[15] = target: T1, Prostaglandin G/H synthase 1 (Ovis aries, UniProt P05979); test: Inhibition of ovine COX1 by enzyme immunoassay
T1 sequence (P05979 whole entry): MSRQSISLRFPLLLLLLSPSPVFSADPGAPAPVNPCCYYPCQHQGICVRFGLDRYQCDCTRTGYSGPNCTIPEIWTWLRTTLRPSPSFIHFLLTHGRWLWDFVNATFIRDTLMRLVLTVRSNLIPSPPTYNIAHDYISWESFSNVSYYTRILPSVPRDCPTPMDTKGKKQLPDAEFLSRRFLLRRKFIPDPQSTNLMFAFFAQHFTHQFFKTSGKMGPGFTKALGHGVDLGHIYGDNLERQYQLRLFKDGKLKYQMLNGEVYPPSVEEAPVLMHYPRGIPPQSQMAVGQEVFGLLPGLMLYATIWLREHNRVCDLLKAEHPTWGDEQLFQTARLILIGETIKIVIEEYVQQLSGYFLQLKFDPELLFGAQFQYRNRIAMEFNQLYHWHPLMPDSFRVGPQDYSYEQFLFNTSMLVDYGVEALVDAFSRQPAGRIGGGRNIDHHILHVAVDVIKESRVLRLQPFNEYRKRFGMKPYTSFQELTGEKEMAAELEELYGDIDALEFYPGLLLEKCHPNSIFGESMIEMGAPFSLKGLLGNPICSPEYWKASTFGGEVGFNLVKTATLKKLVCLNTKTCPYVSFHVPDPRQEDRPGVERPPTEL

SMILES	inhibition in vivo at 10 mg/kg (Rattus norvegicus [1]) [%]	inhibition in vivo at 10 mg/kg (Rattus norvegicus [2]) [%]	inhibition in vivo at 10 mg/kg (Rattus norvegicus [3]) [%]	Time (Rattus norvegicus [4]) [s]	Time (Rattus norvegicus [5]) [s]	Time (Rattus norvegicus [6]) [s]	other results
Fc1ccc(N2CCN(Cc3ccc4c(c3)OCCO4)CC2)cc1	57	82	62	21.5	20.7	19.9	–
FC(F)(F)c1cccc(N2CCN(Cc3ccc4c(c3)OCCO4)CC2)c1	68	91 to 92	76 to 78	26.4	24.7	23.1	inhibition in vivo at 20 mg/kg (Rattus norvegicus [7]): 78%; inhibition in vivo at 20 mg/kg (Rattus norvegicus [8]): 95%; inhibition in vivo at 20 mg/kg (Rattus norvegicus [9]): 75%; inhibition in vivo at 5 mg/kg (Rattus norvegicus [10]): 56%; inhibition in vivo at 5 mg/kg (Rattus norvegicus [11]): 73%; inhibition in vivo at 5 mg/kg (Rattus norvegicus [12]): 50%; inhibition (Rattus norvegicus [13]): Dose-dependent effect; Activity [14]: Non-Toxic; IC50 [15]: 8.35 µM
Cc1ccc(N2CCN(Cc3ccc4c(c3)OCCO4)CC2)c(C)c1	11	28	16	–	–	–	–
COc1cccc(N2CCN(Cc3ccc4c(c3)OCCO4)CC2)c1	40	62	45	–	–	–	–
O=C(O)Cc1ccccc1Nc1c(Cl)cccc1Cl [DICLOFENAC]	50 to 52	79 to 80	41 to 42	24.1	23.5	22.3	–
Clc1cccc(N2CCN(Cc3ccc4c(c3)OCCO4)CC2)c1Cl	13	28	18	–	–	–	–
c1ccc(C(c2ccccc2)N2CCN(Cc3ccc4c(c3)OCCO4)CC2)cc1	19	27	15	–	–	–	–
Clc1cccc(N2CCN(Cc3ccc4c(c3)OCCO4)CC2)c1	24	37	31	–	–	–	–
c1ccc(N2CCN(Cc3ccc4c(c3)OCCO4)CC2)cc1	25	35	28	–	–	–	–
c1ccc(N2CCN(Cc3ccc4c(c3)OCCO4)CC2)nc1	35	55	40	–	–	–	–
O=[N+]([O-])c1ccc(N2CCN(Cc3ccc4c(c3)OCCO4)CC2)cc1	65	79	68	23.4	22.6	21.2	–
COc1ccc(N2CCN(Cc3ccc4c(c3)OCCO4)CC2)cc1	63	88	71	24.6	23.3	22.3	–

From ChEMBL document CHEMBL4428123, “Synthesis of phenylpiperazine derivatives of 1,4-benzodioxan as selective COX-2 inhibitors and anti-inflammatory agents” (Bioorg Med Chem, 2016)
